Measurements: ChEMBL document CHEMBL2176895, “Bacterial reduction as means for colonic drug delivery: can other chemical groups provide an alternative to the azo bond?” (J Med Chem, 2012)

What was measured:
[1] = Drug metabolism in Sprague-Dawley rat cecal contents assessed as accumulation of colonic bacteria-mediated final reduction product level at 2 mM; type: ADME; details: 2000 µM
Summary of the method: (§1)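 The reduction was followed by reversed-phase HPLC with photodiode-array detection on a C18 column at 30 °C and 1 mL/min. Elution used a gradient of methanol against 50 mM potassium phosphate buffer, pH 6.8, containing 0.1% tetrabutylammonium hydroxide.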

[2] = Drug metabolism in Sprague-Dawley rat cecal contents assessed as colonic bacteria-mediated rate for final reduction product formation relative to sulfasalazine reduction rate; type: ADME; summary of the method: as §1

Row | Structure (SMILES) | Drug metabolism [1] | Ratio [2]
1 | O=C(O)c1cc([N+](=O)[O-])ccc1O | Active | 0.45
2 | O=C(O)c1cc(/N=N/c2ccc(O)c(C(=O)O)c2)ccc1O [OLSALAZINE] | Active | 
3 | O=C(O)c1cc([N+](=O)[O-])cc(C(F)(F)F)c1 |  | 1.222
4 | Cc1ccc([N+](=O)[O-])cc1C(=O)O |  | 0.603
5 | O=C(O)c1cc([N+](=O)[O-])ccc1Cl |  | 1.013

Second part, the compound after the results:

Row | Drug metabolism [1] | Ratio [2] | Structure (SMILES)
6 |  | 0.759 | O=C(O)c1cccc([N+](=O)[O-])c1
7 |  | 0.128 | O=C(O)c1cc(C(=O)O)cc([N+](=O)[O-])c1
8 | Active |  | O=C(O)c1cc(SSc2ccc(O)c(C(=O)O)c2)ccc1O
9 |  | 0.113 | O=C(O)c1ccc([N+](=O)[O-])cc1C(=O)O
10 |  | 0.724 | CN(C)c1ccc([N+](=O)[O-])cc1C(=O)O
